No end group written: not given here.
Tests used:
[1] = synthetic ACE inhibitor drugs; ref Lee and Hur, 2017; cited from earlier work
[2] = system: ACE; settings: peptides with C-terminal Tyr residues; ref Chen et al., 2009; Erdmann et al., 2006; Ko et al., 2012; Liu et al., 2021; Yu et al., 2019; cited from earlier work
[3] = biological target: ACE (angiotensin I-converting enzyme) (Homo sapiens, UniProt P12821); experiment: ACE inhibition activity; type: biochemical
In short: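 Commercial ACE kit-WST run according to the manufacturer's protocol. The test compound was a peptide purified from an alcalase hydrolysate of velvet antler (<5 kDa ultrafiltration fraction, then Sephadex G-25, then reverse-phase HPLC) and lyophilized. Results are reported as mean±SD. Groups were compared by one-way ANOVA with Duncan's multiple range test, with significance at p<0.05.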

Sequence of ACE (angiotensin I-converting enzyme) (P12821 30-1306, species assumed): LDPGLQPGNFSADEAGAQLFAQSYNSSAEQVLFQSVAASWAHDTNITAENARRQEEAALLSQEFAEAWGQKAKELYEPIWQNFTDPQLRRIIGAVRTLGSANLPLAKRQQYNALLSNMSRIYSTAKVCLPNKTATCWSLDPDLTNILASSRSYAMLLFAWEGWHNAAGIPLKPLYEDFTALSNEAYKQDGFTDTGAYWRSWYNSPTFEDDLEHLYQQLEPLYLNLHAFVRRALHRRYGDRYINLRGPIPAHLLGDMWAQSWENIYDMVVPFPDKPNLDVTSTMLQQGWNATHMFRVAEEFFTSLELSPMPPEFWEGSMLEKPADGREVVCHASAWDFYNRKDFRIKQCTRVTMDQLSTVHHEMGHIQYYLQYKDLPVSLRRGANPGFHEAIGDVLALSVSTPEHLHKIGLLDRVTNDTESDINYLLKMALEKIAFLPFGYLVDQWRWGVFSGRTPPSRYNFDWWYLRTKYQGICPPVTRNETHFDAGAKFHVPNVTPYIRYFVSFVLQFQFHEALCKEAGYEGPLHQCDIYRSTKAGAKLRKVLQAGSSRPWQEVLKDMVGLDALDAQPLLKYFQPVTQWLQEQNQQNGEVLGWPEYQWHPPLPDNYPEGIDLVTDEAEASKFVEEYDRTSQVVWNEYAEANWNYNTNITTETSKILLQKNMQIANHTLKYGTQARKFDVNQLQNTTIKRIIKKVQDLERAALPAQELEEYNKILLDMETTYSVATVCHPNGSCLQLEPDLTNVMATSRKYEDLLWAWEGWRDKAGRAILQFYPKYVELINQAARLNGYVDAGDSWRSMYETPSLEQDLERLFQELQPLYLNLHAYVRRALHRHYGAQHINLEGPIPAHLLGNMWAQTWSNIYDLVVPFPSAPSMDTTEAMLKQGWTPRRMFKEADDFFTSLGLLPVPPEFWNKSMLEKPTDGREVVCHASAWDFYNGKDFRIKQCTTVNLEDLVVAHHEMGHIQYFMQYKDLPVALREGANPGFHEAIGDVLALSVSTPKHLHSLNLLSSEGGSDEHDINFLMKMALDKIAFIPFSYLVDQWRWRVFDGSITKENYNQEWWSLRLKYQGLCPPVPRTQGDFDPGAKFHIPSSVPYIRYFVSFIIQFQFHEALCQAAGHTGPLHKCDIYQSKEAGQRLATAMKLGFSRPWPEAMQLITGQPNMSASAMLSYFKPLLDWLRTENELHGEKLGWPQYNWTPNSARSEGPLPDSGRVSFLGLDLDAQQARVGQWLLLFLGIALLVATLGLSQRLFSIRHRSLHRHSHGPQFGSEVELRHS

| Compound | side effects [1] | ACE inhibitory activity (in words) [2] | also measured |
| --- | --- | --- | --- |
| CCOC(=O)[C@H](CCc1ccccc1)N[C@H]1CCc2ccccc2N(CC(=O)O)C1=O [benazepril] | headaches, insomnia, fatigue, and increased blood potassium levels |  |  |
| C[C@H](CS)C(=O)N1CCC[C@H]1C(=O)O [captopril] | headaches, insomnia, fatigue, and increased blood potassium levels |  |  |
| CCOC(=O)[C@H](CCc1ccccc1)N[C@@H](C)C(=O)N1CCC[C@H]1C(=O)O [enalapril] | headaches, insomnia, fatigue, and increased blood potassium levels |  |  |
| Arg-Val-Tyr |  | potent ACE inhibitory activities |  |
| DNRYY [DNRYY, Asp-Asn-Arg-Tyr-Tyr] |  |  | IC50 [3]: 3.72 µM; inhibition at 1.75 µM ([3]; read-out: ACE inhibition): 23.6%; inhibition at 3.5 µM ([3]; read-out: ACE inhibition): 48.1%; inhibition at 7 µM ([3]; read-out: ACE inhibition): 69.8%; inhibition at 14 µM ([3]; read-out: ACE inhibition): 89.5% |
| Ile-Tyr |  | potent ACE inhibitory activities |  |
| Met-Tyr |  | potent ACE inhibitory activities |  |
| Val-Tyr |  | potent ACE inhibitory activities |  |

— article PMC9890357 (Food Science of Animal Resources, 2023)
